Data from ChEMBL document CHEMBL4834420, “Projected Dose Optimization of Amino- and Hydroxypyrrolidine Purine PI3Kδ Immunomodulators” (J Med Chem, 2021).
Values after ≈ are worked out from the molar mass of the structure shown. Active and inactive are the calls of the source. The calls are words filed in the database; no cut-off is given here.

How the values were obtained:
[1] = Unbound volume of distribution in Wistar Han rat; type: ADME; settings: in vivo
[2] = molecular target: Voltage-dependent L-type calcium channel subunit alpha-1C (Homo sapiens, UniProt Q13936); experiment: Inhibition of Cav1.2 (unknown origin)
[3] = Oral bioavailability in Beagle dog; type: ADME, organism-based, Canis lupus familiaris; settings: in vivo
Rattus norvegicus [4] = experiment: Immunomodulatory activity in ovalbumin induced Brown Norway rat allergic rhinitis model assessed as reduction in BAL count at 10 mg/kg, po administered for 2 days and treated with ovalbumin after 1 hr post second dose; type: functional; set-up: scale not given: the % may be the effect or the level left; settings: time 2 day
In short: (§1)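 Brown Norway rats were presensitized with ovalbumin, 0.020 mg ip daily for 14 days. They then received compound orally for 2 days (0.3–30 mg/kg range studied). Ovalbumin challenge came 1 h after the second dose. Eosinophil cell count in bronchoalveolar lavage was assessed 48 h later.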

[5] = Protein binding in Beagle dog plasma; type: ADME, cell-free, Canis lupus familiaris; settings: read-out: PPB (converted)
Cytochrome P450 2B6 = molecular target: T1, Cytochrome P450 2B6 (Homo sapiens, UniProt P20813); experiment: Inhibition of CYP2B6 (unknown origin); type: ADME
T1 sequence (P20813 whole entry): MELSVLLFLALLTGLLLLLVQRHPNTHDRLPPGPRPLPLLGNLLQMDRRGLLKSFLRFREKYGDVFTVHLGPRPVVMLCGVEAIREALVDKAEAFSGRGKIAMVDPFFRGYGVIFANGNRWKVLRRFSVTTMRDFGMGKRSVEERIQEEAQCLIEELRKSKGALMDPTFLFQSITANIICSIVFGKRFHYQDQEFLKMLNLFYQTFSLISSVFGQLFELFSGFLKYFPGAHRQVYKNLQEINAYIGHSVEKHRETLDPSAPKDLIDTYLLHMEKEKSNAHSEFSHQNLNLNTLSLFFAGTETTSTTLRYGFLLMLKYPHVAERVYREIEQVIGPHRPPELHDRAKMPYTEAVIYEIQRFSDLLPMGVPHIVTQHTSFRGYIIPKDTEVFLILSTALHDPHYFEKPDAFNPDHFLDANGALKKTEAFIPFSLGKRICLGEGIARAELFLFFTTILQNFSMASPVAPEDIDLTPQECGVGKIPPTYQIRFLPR

[6] = Unbound trough plasma concentration C57BL/6 mouse at 100 mg/kg; type: ADME, organism-based; settings: in vivo
In short: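 C57BL/6-Foxp3-GFP reporter mice were dosed at 30 and 100 mg/kg/day for up to 7 days, with exposure determined at 100 mg/kg. The unbound Cmax and trough values were derived from total plasma levels. Treg readout was bioluminescence imaging 10 min after 3 mg luciferin ip, reported as radiance in photons/s/cm²/steradian.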

[7] = Half life in C57BL/6 mouse; type: ADME; settings: in vivo
[8] = Plasma protein binding in Brown Norway rat at 10 mg/kg, po; type: ADME, organism-based; settings: read-out: PPB (converted)
[9] = Volume of distribution in Beagle dog; type: ADME, Canis lupus familiaris; settings: in vivo
Rattus norvegicus [10] = experiment: Immunomodulatory activity in ovalbumin induced Brown Norway rat allergic rhinitis model assessed as reduction in BAL count at 30 mg/kg, po administered for 2 days and treated with ovalbumin after 1 hr post second dose; type: functional, organism-based; settings: time 2.0 day; in short: as §1
[11] = Unbound Trough plasma concentration Brown Norway rat at 10 mg/kg, po; type: ADME, organism-based; settings: in vivo
Cytochrome P450 2C9 = Cytochrome P450 2C9 (Homo sapiens, UniProt P11712); experiment: Inhibition of CYP2C9 (unknown origin); type: ADME
[12] = Solubility of the compound at pH 7.4; type: physicochemical; settings: buffer
[13] = Dissociation constant, pKa of compound; type: physicochemical
[14] = Plasma clearance in Wistar Han rat at 0.5 mg/kg, iv or 1 mg/kg, po; type: ADME, organism-based
Cytochrome P450 1A2 = molecular target: T2, Cytochrome P450 1A2 (Homo sapiens, UniProt P05177); experiment: Inhibition of CYP1A2 (unknown origin); type: ADME
T2 sequence (P05177 whole entry): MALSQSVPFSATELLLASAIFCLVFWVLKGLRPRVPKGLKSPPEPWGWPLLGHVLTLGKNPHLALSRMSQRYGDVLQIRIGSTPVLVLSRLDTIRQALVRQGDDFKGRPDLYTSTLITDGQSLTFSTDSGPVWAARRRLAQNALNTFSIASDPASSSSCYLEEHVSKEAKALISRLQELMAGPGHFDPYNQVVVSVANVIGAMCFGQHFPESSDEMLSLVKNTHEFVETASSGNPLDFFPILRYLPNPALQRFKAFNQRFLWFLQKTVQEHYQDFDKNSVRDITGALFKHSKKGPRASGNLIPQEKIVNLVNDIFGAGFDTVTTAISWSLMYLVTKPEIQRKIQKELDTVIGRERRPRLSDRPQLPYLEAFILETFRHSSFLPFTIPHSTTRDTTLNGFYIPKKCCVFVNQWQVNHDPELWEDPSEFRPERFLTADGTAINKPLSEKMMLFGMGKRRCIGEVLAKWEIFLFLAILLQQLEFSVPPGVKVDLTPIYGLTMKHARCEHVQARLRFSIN

[15] = Unbound volume of distribution in Beagle dog; type: ADME, Canis lupus familiaris; settings: in vivo
[16] = AUC in C57BL/6 mouse at 100 mg/kg; type: ADME, organism-based; set-up: dose 100 mg/kg; settings: in vivo
[17] = Intrinsic clearance in dog hepatocytes; type: ADME, cell-based, Canis lupus familiaris, Hepatocyte; settings: read-out: CLH
[18] = Inhibition of adenosine transporter in human HeLa cells assessed as reduction in [3H]adenosine uptake preincubated for 30 mins followed by [3H]adenosine addition and measured after 60 mins; type: cell-based

Sequence of Cytochrome P450 2C9 (P11712 whole entry): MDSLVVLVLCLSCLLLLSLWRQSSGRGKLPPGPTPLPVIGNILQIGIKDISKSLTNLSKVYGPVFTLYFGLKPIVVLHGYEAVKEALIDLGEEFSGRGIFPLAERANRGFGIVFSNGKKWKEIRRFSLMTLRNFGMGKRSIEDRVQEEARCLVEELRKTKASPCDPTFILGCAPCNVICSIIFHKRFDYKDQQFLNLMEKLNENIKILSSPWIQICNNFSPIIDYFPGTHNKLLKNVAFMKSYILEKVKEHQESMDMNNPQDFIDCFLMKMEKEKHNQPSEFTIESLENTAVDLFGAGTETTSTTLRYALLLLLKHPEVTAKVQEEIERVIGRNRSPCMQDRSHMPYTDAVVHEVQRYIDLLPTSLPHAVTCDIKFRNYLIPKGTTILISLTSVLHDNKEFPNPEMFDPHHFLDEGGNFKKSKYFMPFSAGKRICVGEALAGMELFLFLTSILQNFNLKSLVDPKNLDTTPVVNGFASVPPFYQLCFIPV
Sequence of Voltage-dependent L-type calcium channel subunit alpha-1C (Q13936 whole entry): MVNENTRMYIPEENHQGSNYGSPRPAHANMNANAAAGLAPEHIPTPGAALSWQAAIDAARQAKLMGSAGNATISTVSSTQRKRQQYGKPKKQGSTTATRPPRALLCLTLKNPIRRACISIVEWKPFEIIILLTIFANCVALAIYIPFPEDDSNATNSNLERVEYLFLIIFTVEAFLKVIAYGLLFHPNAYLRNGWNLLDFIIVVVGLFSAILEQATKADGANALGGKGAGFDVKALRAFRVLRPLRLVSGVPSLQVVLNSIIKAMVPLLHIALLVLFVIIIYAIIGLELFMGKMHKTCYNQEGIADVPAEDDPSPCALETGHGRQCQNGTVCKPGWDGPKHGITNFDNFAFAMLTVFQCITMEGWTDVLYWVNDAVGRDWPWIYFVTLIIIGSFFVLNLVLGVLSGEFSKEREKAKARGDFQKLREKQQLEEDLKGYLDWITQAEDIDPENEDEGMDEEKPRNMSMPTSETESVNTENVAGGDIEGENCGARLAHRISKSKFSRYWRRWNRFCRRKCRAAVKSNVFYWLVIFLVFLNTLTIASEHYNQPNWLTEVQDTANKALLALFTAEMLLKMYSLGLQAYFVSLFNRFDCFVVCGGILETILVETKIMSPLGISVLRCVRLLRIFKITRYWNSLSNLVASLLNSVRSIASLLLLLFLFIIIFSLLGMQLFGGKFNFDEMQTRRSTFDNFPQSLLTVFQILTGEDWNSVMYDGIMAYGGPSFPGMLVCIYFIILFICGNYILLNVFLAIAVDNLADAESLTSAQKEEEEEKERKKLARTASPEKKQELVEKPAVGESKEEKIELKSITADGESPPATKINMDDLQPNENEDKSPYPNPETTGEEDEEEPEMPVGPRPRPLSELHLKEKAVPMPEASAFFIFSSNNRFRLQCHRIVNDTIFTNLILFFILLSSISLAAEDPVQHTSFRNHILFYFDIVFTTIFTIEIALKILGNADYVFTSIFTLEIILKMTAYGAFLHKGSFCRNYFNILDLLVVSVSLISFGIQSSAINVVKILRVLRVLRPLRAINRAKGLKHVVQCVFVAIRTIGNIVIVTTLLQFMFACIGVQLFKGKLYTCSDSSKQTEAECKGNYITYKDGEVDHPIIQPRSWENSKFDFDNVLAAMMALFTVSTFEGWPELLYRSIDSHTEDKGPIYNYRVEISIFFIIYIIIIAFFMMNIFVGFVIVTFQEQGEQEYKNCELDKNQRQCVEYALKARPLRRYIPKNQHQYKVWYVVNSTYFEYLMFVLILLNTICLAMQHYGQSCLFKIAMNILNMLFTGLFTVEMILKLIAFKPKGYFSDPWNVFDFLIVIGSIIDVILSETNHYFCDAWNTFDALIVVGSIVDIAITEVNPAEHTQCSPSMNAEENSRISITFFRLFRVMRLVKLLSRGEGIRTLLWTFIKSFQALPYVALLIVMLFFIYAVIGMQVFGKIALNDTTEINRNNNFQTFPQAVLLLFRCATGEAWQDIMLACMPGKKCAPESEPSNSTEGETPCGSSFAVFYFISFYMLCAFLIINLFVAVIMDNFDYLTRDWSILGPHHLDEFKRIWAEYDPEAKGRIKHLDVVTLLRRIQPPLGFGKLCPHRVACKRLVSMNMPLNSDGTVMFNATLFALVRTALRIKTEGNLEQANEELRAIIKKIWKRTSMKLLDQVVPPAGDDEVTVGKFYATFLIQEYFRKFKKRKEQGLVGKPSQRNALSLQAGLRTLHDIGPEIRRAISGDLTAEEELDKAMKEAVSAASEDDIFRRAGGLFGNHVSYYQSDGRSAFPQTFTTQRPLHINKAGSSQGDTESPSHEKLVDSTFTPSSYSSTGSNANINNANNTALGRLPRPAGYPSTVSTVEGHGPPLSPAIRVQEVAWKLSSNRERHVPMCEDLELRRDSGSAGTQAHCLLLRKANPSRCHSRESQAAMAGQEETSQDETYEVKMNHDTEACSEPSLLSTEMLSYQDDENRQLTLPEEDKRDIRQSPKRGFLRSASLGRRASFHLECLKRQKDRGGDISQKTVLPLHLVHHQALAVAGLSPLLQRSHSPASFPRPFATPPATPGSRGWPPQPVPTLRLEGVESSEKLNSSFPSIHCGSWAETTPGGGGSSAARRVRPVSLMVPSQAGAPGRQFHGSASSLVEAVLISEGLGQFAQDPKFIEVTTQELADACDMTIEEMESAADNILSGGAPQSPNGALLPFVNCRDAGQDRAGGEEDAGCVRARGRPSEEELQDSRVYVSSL

Question: For `CCn1c(-c2cnc(C)nc2)nc2c(N[C@H]3CCN(C(=O)C4CC4)C3)ncnc21`, which Vdu [1] is on record?
Answer: 6.3 L/kg

Question: What about the IC50 [2] of the same molecule?
Answer: > 50 µM

Question: What about the bioavailability [3] of the same molecule?
Answer: 95%

Question: And the Activity (Rattus norvegicus [4])?
Answer: 50%

Question: And the fraction unbound [5]?
Answer: 0.9

Question: And the IC50 (Cytochrome P450 2B6)?
Answer: > 50 µM

Question: What about the fCmin [6] of the same molecule?
Answer: 52 nM

Question: What about the half-life [7] of the same molecule?
Answer: 48 min

Question: What about the fraction unbound [8] of the same molecule?
Answer: 0.59

Question: What about the Vd [9] of the same molecule?
Answer: 1.5 L/kg

Question: And the Activity (Rattus norvegicus [10])?
Answer: Active

Question: What about the fCmin [11] of the same molecule?
Answer: 8 nM

Question: What about the IC50 (Cytochrome P450 2C9) of the same molecule?
Answer: > 50 µM

Question: And the solubility [12]?
Answer: 15 mg/mL (≈ 38.2 mM)

Question: What about the pKa [13] of the same molecule?
Answer: 3.06

Question: What about the clearance [14] of the same molecule?
Answer: 8.1 mL/min/kg

Question: And the IC50 (Cytochrome P450 1A2)?
Answer: > 50 µM

Question: And the Vdu [15]?
Answer: 1.8 L/kg

Question: And the AUC [16]?
Answer: 133 µM·h

Question: And the CLint scaled [17]?
Answer: < 2 mL/min/kg

Question: And the IC50 [18]?
Answer: 5 µM
